# Laboratory results taken from the EternaBench riboswitch data.
# Test system: MS2 coat protein
# Assay: apparent Kd, MS2 coat protein; higher = weaker binding; RNA-MaP array; theophylline 2 mM where present
# In short: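 Designs were transcribed by stalled E. coli RNA polymerase on Illumina sequencing-chip clusters. They were titrated with SNAP-549-labelled MS2 coat protein from 0.7 or 1.5 nM, doubling to 3 µM, in 100 mM Tris-HCl pH 7.5, 80 mM KCl, 4 mM MgCl2, BSA, DTT, yeast tRNA and Tween-20, without and then with constant ligand. The apparent Kd is the median of filtered per-cluster fits after normalisation of green signal to red-channel RNA signal and control-cluster median Fmax.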
# [1] = designed as: ON switch for theophylline, no ligand
# [2] = ligand present: theophylline, designed as: ON switch for theophylline
# [3] = designed as: OFF switch for theophylline, no ligand
# [4] = ligand present: theophylline, designed as: OFF switch for theophylline
Sequence,apparent Kd [1],apparent Kd [2],apparent Kd [3],apparent Kd [4]
GGAUAGAUAGGAGAUACCAGAUACAUAAACAUGAGGAUCACCCAUGUGUCUGCACUAAGUAUCCCUUGGCAGCUCGGAGAUCUGA,17.6 nM,15 nM,–,–
ACUAGUUGUGCAGAUACCAGACAUGAGGAUCACCCAUGUUUGGGAUGUUCGCAUCUUCCUGUCCCUUGGCAGCUGUACAUCUAGA,–,–,82.5 nM,44.6 nM
UGCGAUUGCUCAGAUACCAGACAUGAGGAUCACCCAUGUACCAAGGUAAAGAAAUAACGUGUCCCUUGGCAGCUGAGCAAUCGCU,–,–,10.2 nM,98.4 nM
CGUGAUCCCUGUGAUACCAGAAGUACAUGAGGAUCACCCAUGUCAAACACAAAACCAAGCUUCCCUUGGCAGCAUAGUCGUUAAG,238 nM,1310 nM,–,–
ACAUGAGGAUCACCCAUGUCUGCCACUGAUACCAGCGGAAGAAAACGCCCUUGGCAGCAGAACAUGAGGAUCACCCAUGUAGGCU,274 nM,–,–,–
GCAAUACAUGAGGAUCACCCAUGUGCAGAUACCAGAGGUGCGUGCCUCCCUUGGCAGCUGCGACGCUCUGGAAGCUUGUGUGUCU,–,–,19.4 nM,25.2 nM
AGAAUACAUGUUUUAAUACGGUUUACUGAUACCAGUGUAUCUAUUCACCCUUGGCAGCAGAGACAUGAGGAUCACCCAUGUAUUA,–,–,38.8 nM,55.2 nM
UCCUCCUCCGGAAGGAGGAGGAGUUGCGAUACCAGCCCGGAAACGGGCCCUUGGCAGCGCACAUGAGGAUCACCCAUGUCAUGUU,–,–,18.4 nM,24.1 nM
AAAUAAAUCACAUGAGGAUCACCCAUGGAUACCAGGCCUGGAAACAGCCCUUGGCAGCCACAUGAGGAUCACCCAUGUGCUAAUA,–,–,213 nM,219 nM
AUAAGUAAUGUCUCGUGUAUUAUUACAGAUACCAGACUAUCCUAUGUCCCUUGGCAGCUGGAUUACAUGAGGAUCACCCAUGUUG,–,–,23.2 nM,27.5 nM
AAACGUUGCUCAGAUACCAGACAUGAGGAUCACCCAUGUACCGAGGUACCCGAAAGGAAUGUCCCUUGGCAGCUGAGCAACGAAA,–,–,11 nM,123 nM
AUAAGUAUGUUUUCGUGUUUUAUUACAGAUACCAGACUAUACGUUGUCCCUUGGCAGCUGGAUUACAUGAGGAUCACCCAUGUUG,–,–,23.1 nM,53 nM
UUAGAUAUGACGGAUACCAGCGUGUUGUAGAACAUGAGGAUCACCCAUGUAGUGAUCGAGCGCCCUUGGCAGCUGGUAUGUUUGG,179 nM,482 nM,–,–
CGUGUGCGUUCUGAUACCAGAGACAUGAGGAUCACCCAUGUCCGAUCGUCCUGCCUCAGACUCCCUUGGCAGCAGGUUUUGUGCU,–,–,45.7 nM,60.9 nM
ACGACGCAUAGUGAUACCAGUAGAACAUGAGGAUCACCCAUGUCUGUGACGCACAAAUUCUGCCCUUGGCAGCACUAUGCGUCAG,11.4 nM,33.3 nM,–,–
AGACAUGAGGAUCACCCAUGUAGCAUGGAUACCAGAUGUAGAUUUGUCCCUUGGCAGCUGUGGUAAAGUGAUGCAUUGCUCCUAG,–,–,45.2 nM,45.2 nM
AGACAUGAGGAUCACCCAUGUAGCACGGAUACCAGAUCCAGAUUUAUCCCUUGGCAGCUGUGGUACAGCGUUGCAACGCUCCUAG,–,–,18.8 nM,29.4 nM
AUAGUCUAGAGUGAUACCAGACAACAUGAGGAUCACCCAUGUAGCAUAUGGUUAUCAUGAGUCCCUUGGCAGCACGCAUGUAUAG,–,–,12.3 nM,55.8 nM
UGUAUGUGAAGUGAUACCAGUCCAUAAACUGGAACAUGAGGAUCACCCAUGUAAUGGGUGGACCCUUGGCAGCACUUCUCAUACU,122 nM,136 nM,–,–
GGCCUUGCGGGCGCCCGCAAGGCCGCGGAUACCAGCGAGGUCCAUCGCCCUUGGCAGCCGAACAUGAGGAUCACCCAUGUCGGUU,11 nM,13.4 nM,–,–
CGAUCUUUCGAAAGAAGGAUCGAUUCUGAUACCAGAGACGAAAGUCUCCCUUGGCAGCAGUGCCAACAUGAGGAUCACCCAUGUA,22.4 nM,21.3 nM,–,–
CGAAUACCAAUUGAUACCAGCAUGUUAACAUGAGGAUCACCCAUGUUAAGGAUAACAUAAUGCCCUUGGCAGCAACGUAAAUUCG,22.9 nM,13.5 nM,–,–
